Test results as given in ChEMBL document CHEMBL1142454, “Synthesis and evaluation of novel 4-amino-4,6-androstadiene-3,17-dione: an analog of formestane” (2008).

System: OVCAR-3
Assay: Antitumor activity against human OVCAR-3 cells assessed as reduction of cell growth at 10 uM after 48 hrs by SRB assay
Format: functional
Design: scale not given: the % may be the effect or the level left
Method in brief: (§1)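 NCI 60-cell-line primary screen, single dose 10^-5 M (final). Cells grown in RPMI 1640 with 5% FBS and 2 mM L-glutamine, seeded at 5000–40,000 cells/well and preincubated 24 h at 37 °C, 5% CO2. Compound is dissolved in DMSO, diluted in medium with gentamicin, and exposed 48 h. Cells are fixed with 10% TCA (final) and stained with 0.4% SRB; absorbance is read at 515 nm. Readout is growth percentage.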

SMILES | Activity [%]
CCOC1=C2CC[C@@H]3[C@H](CC[C@]4(C)C(=O)CC[C@@H]34)[C@@]2(C)CCC1=O | 128.63

System: IGROV-1
Assay: Antitumor activity against human IGROV1 cells assessed as reduction of cell growth at 10 uM after 48 hrs by SRB assay
Format: functional
Design: scale not given: the % may be the effect or the level left
Method in brief: as §1

SMILES | Activity [%]
CCOC1=C2CC[C@@H]3[C@H](CC[C@]4(C)C(=O)CC[C@@H]34)[C@@]2(C)CCC1=O | 85.75

System: T47D
Assay: Antitumor activity against human T47D cells assessed as reduction of cell growth at 10 uM after 48 hrs by SRB assay
Format: functional
Design: scale not given: the % may be the effect or the level left
Method in brief: (§2)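 NCI-60 one-dose primary screen at 10^-5 M final. Cells grown in RPMI 1640 with 5% FBS and 2 mM L-glutamine, plated at 5000–40,000 cells/well and preincubated 24 h at 37 °C, 5% CO2. Drug stocks in DMSO, diluted in medium with gentamicin. Exposure 48 h, then fixed in situ with TCA (10% final) for 60 min at 4 °C. Stained with 0.4% SRB in 1% acetic acid, bound dye solubilized in 10 mM trizma base, absorbance read at 515 nm. Reported as mean growth percent; negative values indicate cell kill.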

SMILES | Activity [%]
CCOC1=C2CC[C@@H]3[C@H](CC[C@]4(C)C(=O)CC[C@@H]34)[C@@]2(C)CCC1=O | 117.94

System: MCF7
Assay: Antitumor activity against human MCF7 cells assessed as reduction of cell growth at 10 uM after 48 hrs by SRB assay
Format: functional
Design: scale not given: the % may be the effect or the level left
Method in brief: as §1

SMILES | Activity [%]
CCOC1=C2CC[C@@H]3[C@H](CC[C@]4(C)C(=O)CC[C@@H]34)[C@@]2(C)CCC1=O | 108.56

System: not listed separately
Assay: Antitumor activity against human Hs 578T cells assessed as reduction of cell growth at 10 uM after 48 hrs by SRB assay
Format: functional
Design: scale not given: the % may be the effect or the level left
Method in brief: as §1

SMILES | Activity [%]
CCOC1=C2CC[C@@H]3[C@H](CC[C@]4(C)C(=O)CC[C@@H]34)[C@@]2(C)CCC1=O | 118.13

System: BT-549
Assay: Antitumor activity against human BT-549 cells assessed as reduction of cell growth at 10 uM after 48 hrs by SRB assay
Format: functional
Design: scale not given: the % may be the effect or the level left
Method in brief: as §1

SMILES | Activity [%]
CCOC1=C2CC[C@@H]3[C@H](CC[C@]4(C)C(=O)CC[C@@H]34)[C@@]2(C)CCC1=O | 93.87

System: SW-620
Assay: Antitumor activity against human SW620 cells assessed as reduction of cell growth at 10 uM after 48 hrs by SRB assay
Format: functional
Design: scale not given: the % may be the effect or the level left
Method in brief: as §2

SMILES | Activity [%]
CCOC1=C2CC[C@@H]3[C@H](CC[C@]4(C)C(=O)CC[C@@H]34)[C@@]2(C)CCC1=O | 120.57

System: KM12
Assay: Antitumor activity against human KM12 cells assessed as reduction of cell growth at 10 uM after 48 hrs by SRB assay
Format: functional
Design: scale not given: the % may be the effect or the level left
Method in brief: as §1

SMILES | Activity [%]
CCOC1=C2CC[C@@H]3[C@H](CC[C@]4(C)C(=O)CC[C@@H]34)[C@@]2(C)CCC1=O | 123.89

System: HCT-15
Assay: Antitumor activity against human HCT-15 cells assessed as reduction of cell growth at 10 uM after 48 hrs by SRB assay
Format: functional
Design: scale not given: the % may be the effect or the level left
Method in brief: as §1

SMILES | Activity [%]
CCOC1=C2CC[C@@H]3[C@H](CC[C@]4(C)C(=O)CC[C@@H]34)[C@@]2(C)CCC1=O | 110.45

System: COLO 205
Assay: Antitumor activity against human COLO205 cells assessed as reduction of cell growth at 10 uM after 48 hrs by SRB assay
Format: functional
Design: scale not given: the % may be the effect or the level left
Method in brief: as §1

SMILES | Activity [%]
CCOC1=C2CC[C@@H]3[C@H](CC[C@]4(C)C(=O)CC[C@@H]34)[C@@]2(C)CCC1=O | 132.65

System: NCI-H522
Assay: Antitumor activity against human NCI-H522 cells assessed as reduction of cell growth at 10 uM after 48 hrs by SRB assay
Format: functional
Design: scale not given: the % may be the effect or the level left
Method in brief: as §1

SMILES | Activity [%]
CCOC1=C2CC[C@@H]3[C@H](CC[C@]4(C)C(=O)CC[C@@H]34)[C@@]2(C)CCC1=O | 91

System: NCI-H460
Assay: Antitumor activity against human NCI-H460 cells assessed as reduction of cell growth at 10 uM after 48 hrs by SRB assay
Format: functional
Design: scale not given: the % may be the effect or the level left
Method in brief: as §1

SMILES | Activity [%]
CCOC1=C2CC[C@@H]3[C@H](CC[C@]4(C)C(=O)CC[C@@H]34)[C@@]2(C)CCC1=O | 83.36

System: NCI-H322M
Assay: Antitumor activity against human NCI-H322M cells assessed as reduction of cell growth at 10 uM after 48 hrs by SRB assay
Format: functional
Design: scale not given: the % may be the effect or the level left
Method in brief: as §1

SMILES | Activity [%]
CCOC1=C2CC[C@@H]3[C@H](CC[C@]4(C)C(=O)CC[C@@H]34)[C@@]2(C)CCC1=O | 95.97

System: NCI-H226
Assay: Antitumor activity against human NCI-H226 cells assessed as reduction of cell growth at 10 uM after 48 hrs by SRB assay
Format: functional
Design: scale not given: the % may be the effect or the level left
Method in brief: as §1

SMILES | Activity [%]
CCOC1=C2CC[C@@H]3[C@H](CC[C@]4(C)C(=O)CC[C@@H]34)[C@@]2(C)CCC1=O | 98.58

System: HOP-92
Assay: Antitumor activity against human HOP-92 cells assessed as reduction of cell growth at 10 uM after 48 hrs by SRB assay
Format: functional
Design: scale not given: the % may be the effect or the level left
Method in brief: as §1

SMILES | Activity [%]
CCOC1=C2CC[C@@H]3[C@H](CC[C@]4(C)C(=O)CC[C@@H]34)[C@@]2(C)CCC1=O | 92.93

System: EKVX
Assay: Antitumor activity against human EKVX cells assessed as reduction of cell growth at 10 uM after 48 hrs by SRB assay
Format: functional
Design: scale not given: the % may be the effect or the level left
Method in brief: as §1

SMILES | Activity [%]
CCOC1=C2CC[C@@H]3[C@H](CC[C@]4(C)C(=O)CC[C@@H]34)[C@@]2(C)CCC1=O | 111.14

System: A549
Assay: Antitumor activity against human A549/ATCC cells assessed as reduction of cell growth at 10 uM after 48 hrs by SRB assay
Format: functional
Design: scale not given: the % may be the effect or the level left
Method in brief: as §1

SMILES | Activity [%]
CCOC1=C2CC[C@@H]3[C@H](CC[C@]4(C)C(=O)CC[C@@H]34)[C@@]2(C)CCC1=O | 97.79

System: SF-539
Assay: Antitumor activity against human SF-539 cells assessed as reduction of cell growth at 10 uM after 48 hrs by SRB assay
Format: functional
Design: scale not given: the % may be the effect or the level left
Method in brief: as §1

SMILES | Activity [%]
CCOC1=C2CC[C@@H]3[C@H](CC[C@]4(C)C(=O)CC[C@@H]34)[C@@]2(C)CCC1=O | 111.3

System: SNB-75
Assay: Antitumor activity against human SNB75 cells assessed as reduction of cell growth at 10 uM after 48 hrs by SRB assay
Format: functional
Design: scale not given: the % may be the effect or the level left
Method in brief: as §1

SMILES | Activity [%]
CCOC1=C2CC[C@@H]3[C@H](CC[C@]4(C)C(=O)CC[C@@H]34)[C@@]2(C)CCC1=O | 79.71
